# Compounds with a hit are over-represented: about 2.8% of the library has one in this group of screens.
# EP2 modulator: modulators of human EP2 prostaglandin E2 receptor; P43116; EP2-expressing cells, cAMP HTRF FRET, PGE2 co-stimulation; induction, % at 25 µM; 260,000 compounds, 0.83% hits;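 active = compounds whose cAMP rise, as percent of the full-agonist control response, exceeds 60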;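 note: rat C6 glioma line stably carrying human EP2 under a CMV promoter; the protocol text gives 20 µM as final concentration; 100% = response of wells given 1 µM PGE2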
# Target sequence (P43116 whole entry, looked up): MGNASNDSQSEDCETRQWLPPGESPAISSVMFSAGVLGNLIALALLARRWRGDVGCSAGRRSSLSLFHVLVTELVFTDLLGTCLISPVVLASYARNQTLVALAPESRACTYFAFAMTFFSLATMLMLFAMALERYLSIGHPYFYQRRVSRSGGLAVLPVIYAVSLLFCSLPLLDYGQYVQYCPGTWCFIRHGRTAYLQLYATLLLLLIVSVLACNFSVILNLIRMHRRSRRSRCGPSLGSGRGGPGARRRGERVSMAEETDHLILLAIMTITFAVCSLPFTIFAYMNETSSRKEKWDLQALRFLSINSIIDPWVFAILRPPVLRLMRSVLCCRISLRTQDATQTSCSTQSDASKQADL
# NPY-Y1 PAM-ag: potentiators or agonists of human neuropeptide Y receptor Y1; NPY-Y1 expressing cells, potentiator/agonist activation; activation, % at 3.6 µM; 220,000 compounds, 0.37% hits; AID 1304; in the data active = activation above about 33%, passing the limit was not always enough;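 note: cells stimulated with NPY at EC10 then isoproterenol at EC100; 0% = low agonist plus stimulus and 100% = saturating agonist plus stimulus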
# NPY-Y2 antag: antagonists of human neuropeptide Y receptor Y2. NPY-Y2 expressing cells, antagonist mode. 140,000 compounds, 0.99% hits. inhibition, % at 2.7 µM; in the data active = inhibition above about 17%;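 note: 0% = vehicle with agonist challenge and 100% = reference antagonist with challenge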
# EP2 antag: inhibitors of human EP2 prostaglandin E2 receptor; P43116; C6 glioma cells expressing human EP2, cAMP TR-FRET; cells stimulated with saturating PGE2; inhibition, % at 25 µM; 260,000 compounds, 0.52% hits; AID 1422;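 active = percent inhibition above 40 after rounding to a whole number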;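 note: rat C6 glioma host cells with rolipram phosphodiesterase inhibitor present; the protocol text gives 20 µM as final concentration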
# NPY-Y1 antag: NPY-Y1 (human) receptor antagonism; inhibition, % at 3.6 µM; HEK293-CNG Y1 cells, membrane potential fluorescence; NPY at EC95, then isoproterenol; 200,000 compounds, 1% hits; P25929;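 active = inhibition above the campaign mean inhibition of all tested compounds plus 3 SD, cut at about 20% in these data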;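 note: 0% = DMSO wells given NPY plus isoproterenol and 100% = isoproterenol alone without NPY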
#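 Test system: HEK293 cells co-expressing NPY Y1 receptor and cyclic-nucleotide gated channel; Also added: NPY (25 nM), isoproterenol (1 µM), Ro 20-1724 (25 µM); Compound dosing: one concentration, 3.6 µM, in 0.4% DMSO; Timing: dye 3 h, compound 60 min room temperature, stimulation 45 min; Technique: Membrane-potential fluorescent dye readout.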
# NPY2 pot ag: potentiates or activates human NPY-Y2 receptor | P49146 | cells expressing NPY-Y2, potentiator/agonist read-out | activation, % at 3.6 µM | 220,000 compounds, 0.45% hits | AID 1359; in the data active = activation above about 27%;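 note: cells stimulated with NPY near EC25 plus isoproterenol at EC100; 0% = vehicle plus submaximal agonist and 100% = vehicle plus saturating agonist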
# The depositor's hits bear a star; . = not tested or not shown; ! = not active in a repeat.
SMILES,EP2 modulator,NPY-Y1 PAM-ag,NPY-Y2 antag,EP2 antag,NPY-Y1 antag,NPY2 pot ag
O=C(O)C1C2C=CC(C3CC23)C1C(=O)O (configuration not stated),-1.9,2.3,-1.7,5.9,1.1,17.6
O=C(O)CCc1ccc(-c2ccc(F)cc2)n1Cc1ccco1,28.3,80.2*,0.4,4.4,-9.6,71.0*
CCOC(=O)CSc1ccc(-c2nc3cc(C)c(C)cc3[nH]2)cn1,-62.2,-5.2,1.1,57.3*!,3.6,6.8
CCC(NC(=O)c1cc(C2CC2)on1)c1ccc(F)cc1 (configuration not stated),-49.6,.,.,1.9,.,.
COc1ccc(NC(=O)NC2CC3CCCC(C2)N3C(C)C)cc1 (configuration not stated),-26.9,.,.,16.1,.,.
CCCCOC(=O)CNc1n[nH]c(=S)[nH]c1=O,-31.7,9.7,2.5,113.7*,2.5,1.8
C=CCn1c(=O)c(C(=O)Nc2ccc(C(=O)OCCC)cc2)c(O)c2ccccc21,-2.6,.,.,14.4,.,.
Cc1nc2sccn2c(=O)c1CCN1CCC(=C(c2ccccc2)c2ccc(F)cc2)CC1,13.8,-92.0,44.2*,21.8,39.8*,-8.2
COc1cc(C2NC(=O)NC3=C2C(=O)N(CCO)C3)ccc1O (configuration not stated),-31.4,.,.,6.9,.,.
Cc1c(C(=O)NC2(c3cccc(F)c3)CCCC2)sc2ncn(C)c(=O)c12,-27.8,.,.,5.8,.,.
CC[n+]1c(/C=C2\C=C(C)CC(C)(C)C2)sc2ccccc21,5.0,-13.4,19.9*,1.9,21.8*,-8.7
c1nc(N2CCN(Cc3ccc4c(c3)OCO4)CC2)c2[nH]cnc2n1,-18.1,56.6*,5.1,10.1,3.9,101.1*
C/C(=N\[N-]C(=[SH+])SCc1ccccc1)c1ccccn1.[Cl][Cu],-47.5,.,.,87.7*,.,.
Cc1cnc(C(=O)Nc2cccc3ncccc23)cn1,.,8.5,1.8,25.5,0.2,5.9
CC(C)CCOC(=O)C[N+](C)(C)CCOC1CC2CCC1(C)C2(C)C (configuration not stated),-66.8,-41.2,.,5.5,9.9,-18.4
COc1cccc(/C=N/N2CCN(C3c4ccccc4-c4ccccc43)CC2)c1O,65.5*,4.5,.,8.7,.,-17.6
COc1ccc(N2CCN(c3oc(COc4ccccc4)nc3C#N)CC2)cc1,-17.0,1.1,26.8*,26.2,38.8*,-11.7
CCn1c(CSc2nc(C)cc(C)n2)nnc1SCC(=O)Nc1cccc(C)c1,20.1,.,.,13.3,.,.
O=C(OCc1nnc(-c2ccccc2)o1)c1ccco1,9.5,-3.2,-2.2,12.7,2.2,-12.9
CN(C)C(=O)COc1ccc2c(c1)oc(=O)c1ccccc12,-39.3,.,.,6.7,.,.
CN(C)C(=O)C1C2NC(=S)N(c3ccc(Cl)cc3)C1(C)Oc1ccc(Cl)cc12 (configuration not stated),17.1,91.6*,.,10.7,-8.9,89.2*
CCc1ccc2[nH]c(=O)c(C(c3nnnn3Cc3ccco3)N3CCC(C)CC3)cc2c1 (configuration not stated),60.9*,-4.7,4.8,3.2,-0.4,2.8
CN(Cc1ccccc1)C(=O)NC1CCCCC1,31.0,-13.1,-0.1,4.1,-7.1,5.5
CC[C@H](Cn1ncc2ccccc2c1=O)NC(=O)c1ccc2c(c1)n(C)c(=O)n2C,-43.7,.,.,.,.,.
c1ccc(-n2c3ccccc3c3ccccc32)cc1,63.5*,-31.0,.,13.1,.,-20.1
SMILES,EP2 modulator,NPY-Y1 PAM-ag,NPY-Y2 antag,EP2 antag,NPY-Y1 antag,NPY2 pot ag
COCCn1c(=O)[nH]c2cc(C(=O)N3C4CCC3CC(c3ccc(F)cc3)C4)ccc21 (configuration not stated),-50.1,.,.,.,.,.
CCOC(=O)N1CCN(c2nc(C(F)(F)F)nc3c(C)cc(C)cc23)CC1,32.3,1.3,5.7,7.6,12.3,1.3
CCN1CCN(C(c2ccccc2Cl)c2nnnn2C(C)(C)C)CC1 (configuration not stated),4.7,.,.,8.4,.,.
Cn1c(=O)c([N+](=O)[O-])c(Cl)c2ccccc21,-32.5,4.0,.,94.6*,-11.2,1.8
CC(C)(C)NC(=O)C(c1ccccc1F)N(Cc1cccs1)C(=O)Cn1nnc2ccccc21 (configuration not stated),18.3,.,.,7.1,.,.
Cc1ccc(CS(=O)(=O)c2ccc(C(=O)N3CCN(c4ccccn4)CC3)cc2[N+](=O)[O-])cc1,-57.3,-8.7,.,7.9,20.2*,8.3
CCN(CC)c1nc2ccccc2c(N)c1-c1ccccc1,23.7,-9.8,23.5*,17.2,29.4*,-13.7
COCCCn1c(SCC(=O)Nc2ccccc2C(=O)OC)nc2ccccc2c1=O,57.6,.,.,10.7,.,.
CSc1ccc(OC2CCCCC2NS(=O)(=O)c2ccccc2)cc1 (configuration not stated),21.4,-21.0,-0.5,5.6,4.3,-15.2
C[C@@]1(CO)[C@H](O)CC[C@]2(C)[C@@H]1CC[C@H]1C[C@H]3C[C@]12CC[C@@]3(O)COC(=O)CN,-3.4,.,.,51.7*,.,.
CC(C)COC(=O)Nc1nnc(SCCOc2ccccc2)s1,-6.8,-49.3,14.0,1.0,29.1*,-23.2
Cc1nc(C)c(C(=O)NCCN2CCC(O)(c3cccc(F)c3)CC2)o1,13.4,.,.,6.3,.,.
CCOc1ncccc1C(=O)Nc1nc(C(C)(C)C)cs1,63.5*,-9.8,.,0.3,2.8,-11.6
COc1ccc(C(=O)N2N=C(C(C)C)CC2(O)C(F)(F)F)cc1 (configuration not stated),3.9,.,.,18.3,.,.
COc1ccc(CC(=O)N2CCCC(c3[nH]ncc3-c3ccncc3)C2)cc1 (configuration not stated),-10.7,.,.,.,.,.
COc1ccccc1NC(=O)C1=C(C)NC2=C(C(=O)CC(C)(C)C2)C1c1cccs1 (configuration not stated),62.8*,.,.,14.7,.,.
Cc1cc(C)c2nc(C(F)(F)F)nc(N3CC(C)OC(C)C3)c2c1 (configuration not stated),61.3*,-22.8,4.5,.,12.6,-7.1
CC(C)=Cc1oc2ccc([N+](=O)[O-])cc2c1N1CCOCC1,64.0*,7.6,.,5.1,-1.9,-4.7
CCN(CC)c1ccc(/C=c2\sc3nnc(-c4ccccc4Cl)n3c2=O)cc1,5.2,-27.6,-0.7,10.1,-3.5,-2.4
CCn1c2cc(C)sc2c2cnn(CC(=O)NCc3cccs3)c(=O)c21,11.4,.,.,.,.,.
CCC(C(=O)O)N1C(=O)/C(=C/C(C)=C/c2ccccc2)SC1=S (configuration not stated),25.4,-34.2,.,10.2,.,-8.0
CCn1nnc(-c2ccccc2NC(=O)c2cc(OC)c(OC)c(OC)c2)n1,38.3,1.4,-1.4,19.9,-3.8,5.5
NC(=O)c1c(NC(=O)c2cc3ccccc3o2)sc2c1CCC2,-10.6,6.3,3.2,41.6*,4.7,1.8
CC(=O)Nn1cnc2c(c1=O)C1(CCCC1)Cc1ccccc1-2,0.9,-13.6,5.7,6.4,0.8,-1.0
CCSc1nc2c(c(=O)n1Cc1ccccc1)SC(C)C2 (configuration not stated),61.7*,-27.3,8.9,9.1,2.2,-22.7
Cc1ccc(C)c(OCc2n[nH]c(=S)o2)c1,23.7,-33.0,.,3.8,.,-19.7
Cc1ccccc1OCCn1c(=O)sc2ccccc21,63.1*!,-27.6,8.0,2.0,5.8,-38.4

# Screening data from PubChem BioAssay.
